How the values were obtained:
[1] = biological target: T1, Amine oxidase [flavin-containing] B (Homo sapiens, UniProt P27338); assay: Inhibition of human MAO-B
T1 sequence (P27338 whole entry): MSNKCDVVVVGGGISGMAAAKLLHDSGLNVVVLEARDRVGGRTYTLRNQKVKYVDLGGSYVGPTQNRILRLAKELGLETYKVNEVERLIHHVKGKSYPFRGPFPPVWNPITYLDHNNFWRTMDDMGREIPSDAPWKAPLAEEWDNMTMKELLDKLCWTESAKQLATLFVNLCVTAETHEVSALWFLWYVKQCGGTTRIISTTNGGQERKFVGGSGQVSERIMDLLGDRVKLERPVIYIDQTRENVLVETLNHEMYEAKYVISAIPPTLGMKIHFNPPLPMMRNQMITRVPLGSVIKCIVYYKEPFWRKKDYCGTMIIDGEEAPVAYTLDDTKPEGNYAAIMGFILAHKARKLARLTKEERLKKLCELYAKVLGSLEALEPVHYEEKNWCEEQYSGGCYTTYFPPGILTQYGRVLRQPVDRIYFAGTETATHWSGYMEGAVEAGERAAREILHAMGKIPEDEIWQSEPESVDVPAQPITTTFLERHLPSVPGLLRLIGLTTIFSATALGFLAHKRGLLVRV

[2] = biological target: T2, Amine oxidase [flavin-containing] A (Homo sapiens, UniProt P21397); assay: Inhibition of human MAO-A
T2 sequence (P21397 whole entry): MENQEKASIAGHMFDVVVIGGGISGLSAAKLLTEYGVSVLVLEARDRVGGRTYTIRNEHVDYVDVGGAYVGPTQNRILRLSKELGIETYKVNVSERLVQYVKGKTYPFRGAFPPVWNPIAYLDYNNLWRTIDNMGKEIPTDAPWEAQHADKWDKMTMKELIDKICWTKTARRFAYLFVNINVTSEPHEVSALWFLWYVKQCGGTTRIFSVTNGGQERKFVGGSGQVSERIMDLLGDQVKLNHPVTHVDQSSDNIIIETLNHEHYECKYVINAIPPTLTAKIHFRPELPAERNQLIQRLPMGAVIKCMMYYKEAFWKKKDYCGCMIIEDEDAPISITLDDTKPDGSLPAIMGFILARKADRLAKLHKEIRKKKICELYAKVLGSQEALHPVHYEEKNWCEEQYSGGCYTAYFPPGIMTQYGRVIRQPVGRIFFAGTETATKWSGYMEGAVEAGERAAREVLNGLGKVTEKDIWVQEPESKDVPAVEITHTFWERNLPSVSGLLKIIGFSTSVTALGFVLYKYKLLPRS
Outline: (§1)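 Human MAO-A and MAO-B inhibition, screened first at a test concentration of 10 µM.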

[3] = biological target: T3, MAO-A (amine oxidase [flavin-containing] A) (Homo sapiens, UniProt P21397); assay: Inhibition of human MAO-A at 10 uM relative to control; outline: as §1
T3 sequence (P21397 whole entry): T2 sequence (P21397 whole entry)

[4] = biological target: T4, Adenosine receptor A3 (Homo sapiens) (UniProt P0DMS8); assay: Displacement of [3H]PSB-11 from human adenosine A3 receptor expressed in CHO cells relative to control; assay type: cell-based; design: concentration or dose not given beside the values; conditions: concentration not given here
T4 sequence (whole entry): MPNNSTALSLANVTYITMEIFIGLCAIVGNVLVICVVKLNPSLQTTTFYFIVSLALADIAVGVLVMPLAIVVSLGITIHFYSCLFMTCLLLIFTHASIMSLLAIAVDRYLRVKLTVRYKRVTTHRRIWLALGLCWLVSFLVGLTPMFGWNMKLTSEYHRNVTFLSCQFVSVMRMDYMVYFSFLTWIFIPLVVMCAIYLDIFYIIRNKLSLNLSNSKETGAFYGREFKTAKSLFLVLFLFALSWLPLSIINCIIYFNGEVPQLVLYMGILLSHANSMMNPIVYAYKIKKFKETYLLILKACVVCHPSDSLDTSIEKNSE

[5] = biological target: T5, Adenosine receptor A3 (Homo sapiens, UniProt P0DMS8); assay: Displacement of [3H]PSB-11 from human adenosine A3 receptor expressed in CHO cells; assay type: cell-based
T5 sequence (P0DMS8 whole entry): T4 sequence (whole entry)

[6] = biological target: T6, Adenosine receptor A2b (Homo sapiens) (UniProt P29275); assay: Displacement of [3H]PSB-603 from human adenosine A2B receptor relative to control; design: concentration or dose not given beside the values; conditions: concentration not given here
T6 sequence (whole entry): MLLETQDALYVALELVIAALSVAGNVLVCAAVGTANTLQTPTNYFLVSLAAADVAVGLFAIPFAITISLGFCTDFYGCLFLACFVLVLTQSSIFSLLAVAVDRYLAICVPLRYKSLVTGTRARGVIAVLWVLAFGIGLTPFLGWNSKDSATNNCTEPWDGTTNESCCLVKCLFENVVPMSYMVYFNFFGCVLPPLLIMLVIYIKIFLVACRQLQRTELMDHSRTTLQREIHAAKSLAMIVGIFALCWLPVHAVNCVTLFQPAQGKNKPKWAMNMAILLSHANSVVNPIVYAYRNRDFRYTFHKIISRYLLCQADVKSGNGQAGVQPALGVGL

[7] = biological target: Adenosine receptor A2a (Rattus norvegicus) (UniProt P30543); assay: Displacement of [3H]MSX-2 from adenosine A2A receptor in rat brain striatum relative to control; assay type: tissue-based; design: concentration or dose not given beside the values; conditions: concentration not given here
Adenosine receptor A2a (Rattus norvegicus), sequence (P30543 whole entry): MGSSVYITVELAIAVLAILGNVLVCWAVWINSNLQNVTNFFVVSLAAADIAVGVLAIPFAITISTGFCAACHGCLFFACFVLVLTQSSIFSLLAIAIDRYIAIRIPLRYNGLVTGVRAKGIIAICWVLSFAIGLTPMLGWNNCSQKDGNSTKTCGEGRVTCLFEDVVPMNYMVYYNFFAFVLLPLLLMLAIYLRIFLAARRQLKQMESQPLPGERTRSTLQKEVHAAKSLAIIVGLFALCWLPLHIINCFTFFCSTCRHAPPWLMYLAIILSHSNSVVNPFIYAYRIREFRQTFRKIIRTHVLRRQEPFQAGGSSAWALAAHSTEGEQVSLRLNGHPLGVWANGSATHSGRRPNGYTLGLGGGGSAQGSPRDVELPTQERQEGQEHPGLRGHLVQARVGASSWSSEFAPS
Outline: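 Radioligand binding to rat A2A receptors in rat brain striatal membrane preparations, reported as % inhibition of radioligand binding at the indicated concentration.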

[8] = biological target: Adenosine receptor A2a (Rattus norvegicus, UniProt P30543); assay: Displacement of [3H]MSX-2 from adenosine A2A receptor in rat brain striatum; assay type: tissue-based
Adenosine receptor A2a (Rattus norvegicus, UniProt P30543), sequence (P30543 whole entry): as above

[9] = biological target: T7, Adenosine receptor A2b (Homo sapiens, UniProt P29275); assay: Displacement of [3H]PSB-603 from human adenosine A2B receptor
T7 sequence (P29275 whole entry): T6 sequence (whole entry)

[10] = biological target: T8, Adenosine receptor A1 (Rattus norvegicus, UniProt P25099); assay: Displacement of [3H]CCPA from adenosine A1 receptor in rat brain cortex; assay type: tissue-based
T8 sequence (P25099 whole entry): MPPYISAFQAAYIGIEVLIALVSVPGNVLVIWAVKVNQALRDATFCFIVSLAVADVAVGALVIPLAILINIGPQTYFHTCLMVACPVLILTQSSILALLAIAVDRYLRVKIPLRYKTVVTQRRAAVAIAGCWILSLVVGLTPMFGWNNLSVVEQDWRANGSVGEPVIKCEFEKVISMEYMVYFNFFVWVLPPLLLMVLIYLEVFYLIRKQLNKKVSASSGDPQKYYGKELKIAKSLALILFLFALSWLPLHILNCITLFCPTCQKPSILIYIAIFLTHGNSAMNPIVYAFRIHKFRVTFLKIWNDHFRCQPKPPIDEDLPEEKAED
Outline: (§2)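 Radioligand binding to rat A1 receptors in rat brain cortical membrane preparations. Values are given as Ki, or as % inhibition of radioligand binding at the indicated concentration.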

[11] = biological target: T9, Adenosine receptor A1 (Rattus norvegicus) (UniProt P25099); assay: Displacement of [3H]CCPA from adenosine A1 receptor in rat brain cortex relative to control; assay type: tissue-based; design: concentration or dose not given beside the values; conditions: concentration not given here; outline: as §2
T9 sequence (whole entry): T8 sequence (P25099 whole entry)

[12] = biological target: T10, MAO-B (amine oxidase [flavin-containing] B) (Homo sapiens, UniProt P27338); assay: Inhibition of human MAO-B at 10 uM relative to control; outline: as §1
T10 sequence (P27338 whole entry): T1 sequence (P27338 whole entry)

[13] = biological target: T11, Adenosine receptor A1 (Homo sapiens, UniProt P30542); assay: Displacement of [3H]CCPA from human adenosine A1 receptor expressed in CHO cells; assay type: cell-based
T11 sequence (P30542 whole entry): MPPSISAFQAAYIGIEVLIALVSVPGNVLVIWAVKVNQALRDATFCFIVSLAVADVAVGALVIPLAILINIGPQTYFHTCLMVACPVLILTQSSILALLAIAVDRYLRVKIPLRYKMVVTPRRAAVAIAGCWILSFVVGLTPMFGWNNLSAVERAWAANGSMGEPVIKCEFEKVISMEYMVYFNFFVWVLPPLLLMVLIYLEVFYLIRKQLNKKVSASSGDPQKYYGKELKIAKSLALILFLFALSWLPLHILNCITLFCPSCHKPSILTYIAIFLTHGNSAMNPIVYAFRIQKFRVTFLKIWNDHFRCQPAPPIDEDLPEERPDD
Outline: (§3)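 Radioligand binding to human receptors recombinantly expressed in Chinese hamster ovary (CHO) cells. Results are Ki, or % inhibition of radioligand binding at the indicated concentration.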

[14] = biological target: Adenosine receptor A2a (Homo sapiens, UniProt P29274); assay: Displacement of [3H]MSX-2 from human adenosine A2A receptor expressed in CHO cells; assay type: cell-based; outline: as §3
Adenosine receptor A2a (Homo sapiens, UniProt P29274), sequence (P29274 whole entry): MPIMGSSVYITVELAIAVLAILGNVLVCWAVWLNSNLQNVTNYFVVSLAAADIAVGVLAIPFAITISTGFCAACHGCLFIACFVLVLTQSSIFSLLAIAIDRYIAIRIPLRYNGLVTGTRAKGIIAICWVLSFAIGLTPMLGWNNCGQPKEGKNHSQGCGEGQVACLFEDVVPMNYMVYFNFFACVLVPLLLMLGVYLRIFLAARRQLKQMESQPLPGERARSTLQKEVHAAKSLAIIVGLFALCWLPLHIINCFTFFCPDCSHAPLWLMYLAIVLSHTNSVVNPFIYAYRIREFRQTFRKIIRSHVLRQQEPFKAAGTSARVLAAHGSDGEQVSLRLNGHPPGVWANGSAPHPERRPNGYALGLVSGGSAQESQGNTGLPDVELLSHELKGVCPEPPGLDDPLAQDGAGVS

Row | SMILES | IC50 [1] | IC50 [2] | inhibition at 10 µM [3] | inhibition [4] | Ki [5] | inhibition [6] | inhibition [7] | Ki [8] | Ki [9] | Ki [10] | inhibition [11] | inhibition at 10 µM [12] | Ki [13] | Ki [14]
1 | CCCn1c(=O)c2c(nc3n2CCCN3CCC(=O)N2CCN(Cc3ccc(Cl)cc3)CC2)n(CCC)c1=O | 3600 nM | > 10000 nM | 1% | 23% | > 1000 nM | -4% | 40% | > 10000 nM | > 1000 nM | > 1500 nM | 8% |  |  | 
2 | CCCn1c(=O)c2c(nc3n2CCCN3CC(=O)N2CCN(c3ccc(Cl)cc3)CC2)n(CCC)c1=O | 10000 nM | > 10000 nM | -2% |  | 762 nM | 7% | 36% | > 10000 nM | > 1000 nM | > 1500 nM | 19% | 52% |  | 
3 | CCCn1c(=O)c2c(nc3n2CCCN3CCC(=O)N2CCN(c3ccccc3)CC2)n(CCC)c1=O | > 10000 nM |  |  | 21% | > 1000 nM | -5% | 14% | > 10000 nM | > 1000 nM | > 1500 nM | 5% | 30% |  | 
4 | C#CCn1c(=O)c2c(nc3n2CCCN3Cc2cccs2)n(C)c1=O | 10000 nM | > 10000 nM | 0% | 30% | > 10000 nM |  |  | 259 nM | 1740 nM | 114 nM |  | 51% | 410 nM | 626 nM
5 | CCCn1c(=O)c2c(nc3n2CCCN3CC(=O)N2CCN(Cc3ccc(OC)cc3)CC2)n(CCC)c1=O | > 10000 nM |  |  |  | 1600 nM | 4% | 33% | > 10000 nM | > 1000 nM | > 1500 nM | 18% | 30% |  | 
6 | COc1ccc(CN2CCN(C(=O)CN3CCCn4c3nc3c4c(=O)n(C)c(=O)n3C)CC2)cc1 | > 10000 nM |  |  | 15% | > 10000 nM | -8% | 41% | > 10000 nM | > 1000 nM | > 1500 nM | 0% | 30% |  | 
7 | Cn1c(=O)c2c(nc3n2CCCN3CC(=O)N2CCN(c3ccccc3)CC2)n(C)c1=O | 10000 nM | > 10000 nM | 1% | 32% | > 10000 nM |  | 40% | > 10000 nM | > 1000 nM | > 1500 nM | 3% | 40% |  | 
8 | CCn1c(=O)c2c(nc3n2CCCN3CCc2ccc(OC)cc2)n(CC)c1=O | 4760 nM | > 10000 nM | 2% |  | 6320 nM | 29% |  | 624 nM | > 1000 nM | > 10000 nM | 20% |  |  | 2530 nM
9 | Cn1c(=O)c2c(nc3n2CCCN3Cc2cc(Cl)cc(Cl)c2)n(C)c1=O | 193 nM | > 10000 nM | 1% | 14% | > 10000 nM | 4% |  | 1640 nM | > 1000 nM | 165 nM |  |  | 1700 nM | 3780 nM
10 | C#CCn1c(=O)c2c(nc3n2CCCN3Cc2cccc(OC)c2)n(C)c1=O | 10000 nM | > 10000 nM | 5% |  |  | 8% |  | 696 nM |  | 227 nM |  | 51% | 1330 nM | 322 nM
11 | CCn1c(=O)c2c(nc3n2CCCN3CCN2CCCCC2)n(CC)c1=O | > 10000 nM |  |  | 13% | > 1000 nM | 2% | 44% | > 10000 nM | > 300 nM | 1070 nM |  | 34% |  | 
12 | Cn1c(=O)c2c(nc3n2CCCN3CC(=O)N2CCN(Cc3ccc(C(F)(F)F)cc3)CC2)n(C)c1=O | 3480 nM | > 10000 nM | 6% | 36% | > 10000 nM | 2% | 27% | > 10000 nM | > 1000 nM | > 1500 nM | 2% |  |  | 
13 | C#CCn1c(=O)c2c(nc3n2CCCN3C2CCN(Cc3ccccc3)CC2)n(C)c1=O | > 10000 nM |  |  | 3% | > 1000 nM | -2% |  | 2470 nM | > 1000 nM | > 10000 nM | 32% | 22% |  | 628 nM
14 | Cn1c(=O)c2c(nc3n2CCCN3c2cc(Cl)cc(Cl)c2)n(C)c1=O | > 10000 nM |  |  | 21% | > 10000 nM | 11% |  | 5540 nM | > 1000 nM | > 10000 nM | 21% | 58% |  | 4610 nM
15 | CCCn1c(=O)c2c(nc3n2CCCN3CC(=O)N2CCN(c3ccccc3)CC2)n(CCC)c1=O | 10000 nM |  |  |  | 2450 nM | 6% | 27% | > 10000 nM | > 1000 nM | > 1500 nM | 18% | 46% |  | 
